Laboratory results as given in PubChem BioAssay AID602425 (Sanford-Burnham Center for Chemical Genomics, 2012).
Active and inactive are the calls of the source.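 Rule for the calls: active = IC50 of 80 µM or lower; inactive = the rest.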

Molecular target: glucose-6-phosphate dehydrogenase-6-phosphogluconolactonase (PfGluPho) [Plasmodium falciparum 3D7]
Assay: inhibition of P. falciparum G6PD rate – biochemical, kinetic direct NADPH detection, set 3, orthogonal assay for PfG6PD antimalarial inhibitor project, SAR follow-up (AID 602425)
Details: recombinant PfG6PDH, direct NADPH fluorescence kinetic
Method in brief: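 Timing: reads at 5-min intervals; Test system: PfG6PDH, the glucose-6-phosphate dehydrogenase of Plasmodium falciparum; Buffer or medium: Tris-HCl pH 7.5 buffer with MgCl2, Tween 20, BSA; Signal: NADPH fluorescence, 340 nm excitation, 450 nm emission; Reagent: G6P 20 µM and NADP 3 µM final; Dosing: test compounds in dose-response series.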

Structure (SMILES)	IC50
CCN1CCCCC1CNC(=O)c1ccc2c(c1)NC(=O)c1ccccc1S2 (configuration not stated)	> 80 µM (inactive)
CCN1CCC[C@@H]1CNC(=O)c1ccc2c(c1)NC(=O)c1ccccc1N2	> 80 µM (inactive)
CCN1CCC[C@@H]1CNC(=O)c1ccc2c(c1)NC(=O)c1cc(F)ccc1S2	49.1 µM
O=C(NC[C@H]1CCCN1)c1ccc2c(c1)NC(=O)c1ccccc1S2	40.3 µM
CCN1CCC[C@@H]1CNC(=O)c1ccc2c(c1)NC(=O)c1ccc(F)cc1S2	4.34 µM
CCCN1CCCCC1CNC(=O)c1ccc2c(c1)NC(=O)c1ccccc1S2 (configuration not stated)	62.6 µM
CCCCN1CCCC1CNC(=O)c1ccc2c(c1)NC(=O)c1ccccc1S2 (configuration not stated)	18.5 µM
CCN1CCC(NC(=O)c2ccc3c(c2)NC(=O)c2ccccc2S3)C1 (configuration not stated)	> 80 µM (inactive)
CCCN1CCC[C@@H]1CNC(=O)c1ccc2c(c1)NC(=O)c1ccccc1S2	11.4 µM
CCN1CCC[C@@H]1CNC(=O)c1ccc2c(c1)NC(=O)c1cc(C)ccc1S2	24.4 µM
CN1CCCCC1CNC(=O)c1ccc2c(c1)NC(=O)c1ccccc1S2 (configuration not stated)	71.4 µM
CN1CCC(NC(=O)c2ccc3c(c2)NC(=O)c2ccccc2S3)C1 (configuration not stated)	> 80 µM (inactive)
CN1CCCC1CNC(=O)c1ccc2c(c1)NC(=O)c1ccccc1S2 (configuration not stated)	23.3 µM
CCCCCCN1CCCC1CNC(=O)c1ccc2c(c1)NC(=O)c1ccccc1S2 (configuration not stated)	42.2 µM
CCCN1CCC(NC(=O)c2ccc3c(c2)NC(=O)c2ccccc2S3)C1 (configuration not stated)	> 80 µM (inactive)
O=C(NCC1CCCCN1)c1ccc2c(c1)NC(=O)c1ccccc1S2 (configuration not stated)	41.4 µM
CCN1CCC[C@@H]1CNC(=O)c1ccc2c(c1)NC(=O)c1cccc(C)c1S2	0.212 µM
